# TAAR1 antag – antagonists of human TAAR1; Q96RJ0; CHO RD-HGA16 TAAR1, Fluo-8 calcium fluorescence, antagonist; inhibition, % at 3 µM; actives 1.5% (n = 360,000);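 active means inhibition above a per-plate cutoff, the mean inhibition of test compounds on that plate plus 3 SD, cut at about 49% in these data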;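 further: 0% = DMSO plus EC80 beta-PEA response and 100% = DMSO alone without agonist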
#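 Test system: hTAAR1-expressing CHO RD-HGA16 cells, Gα16-coupled; Probe or stimulus: EC80 β-phenethylamine stimulus; Compound dosing: single nominal final test compound concentration of 3 µM; Timing: 140 s kinetic read after compound, 140 s after agonist; Signal: Fluo-8 calcium-sensitive fluorescence; Measure: % inhibition of agonist calcium response; Controls: DMSO and EC80 PEA controls.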
# ANO1 activ – activators or potentiators of mouse TMEM16A chloride channel; HEK293 TMEM16A/YFP-H148Q/I152L, iodide quench fluorescence; hits give low values; B-score at 10 µM; actives 0.3% (n = 340,000);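 active means fluorescence-ratio B-score plate-corrected deviation score at least 3 library SD below zero, with starting fluorescence score within 5 deviations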;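 further: channel opened by trigger with iodide after compound preincubation; score built on the fluorescence ratio of max minus min over baseline; more negative score means more quench and so TMEM16A activation or potentiation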
# Target sequence (Q8BHY3 whole entry, looked up): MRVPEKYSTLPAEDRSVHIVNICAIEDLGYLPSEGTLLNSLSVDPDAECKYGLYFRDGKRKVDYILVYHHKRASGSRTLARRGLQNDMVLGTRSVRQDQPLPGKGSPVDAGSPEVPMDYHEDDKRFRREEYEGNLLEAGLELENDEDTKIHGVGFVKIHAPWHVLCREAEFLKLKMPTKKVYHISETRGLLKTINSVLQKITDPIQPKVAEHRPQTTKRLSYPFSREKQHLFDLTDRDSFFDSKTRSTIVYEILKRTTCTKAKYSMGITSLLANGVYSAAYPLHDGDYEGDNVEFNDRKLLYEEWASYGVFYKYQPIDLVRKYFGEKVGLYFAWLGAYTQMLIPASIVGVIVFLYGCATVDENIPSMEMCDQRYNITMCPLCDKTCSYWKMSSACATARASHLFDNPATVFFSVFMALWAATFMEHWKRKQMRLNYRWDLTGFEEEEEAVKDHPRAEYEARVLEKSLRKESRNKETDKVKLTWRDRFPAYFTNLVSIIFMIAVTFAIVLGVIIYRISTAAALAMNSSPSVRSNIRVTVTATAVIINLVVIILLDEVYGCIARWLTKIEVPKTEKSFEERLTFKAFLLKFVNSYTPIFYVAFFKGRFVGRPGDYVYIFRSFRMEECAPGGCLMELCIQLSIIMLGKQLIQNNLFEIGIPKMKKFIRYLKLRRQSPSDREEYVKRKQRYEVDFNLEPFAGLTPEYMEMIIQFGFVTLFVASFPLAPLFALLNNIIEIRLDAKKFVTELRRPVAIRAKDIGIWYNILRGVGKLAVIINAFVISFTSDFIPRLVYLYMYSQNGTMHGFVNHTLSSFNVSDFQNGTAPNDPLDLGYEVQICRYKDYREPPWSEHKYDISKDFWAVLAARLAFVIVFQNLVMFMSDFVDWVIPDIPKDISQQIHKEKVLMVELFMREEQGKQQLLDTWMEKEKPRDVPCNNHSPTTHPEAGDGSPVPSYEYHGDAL
# CRFBP-R2 agonist – agonists of human CRF-binding protein/CRF-R2 receptor complex; activation, % at 13.2 µM; actives 0.46% (n = 350,000); HEK293 CRF-R2/CRF-BP, calcium dye fluorescence (FLIPR); percent of saturating CRF peptide response;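 active means activation of at least 50%, plus an integration ratio under a set limit after plate pattern correction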;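 further: plate controls were neutral control wells without compound for no effect and CRF at EC100 for full effect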
# CRFR2-BP antag – blocks CRF-induced signaling of the CRF-BP/CRF-R2 complex. HEK293 CRF-R2/CRF-BP, CRF-induced calcium fluorescence. inhibition, % at 11.8 µM. actives 0.59% (n = 350,000). AID 588475;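 active means inhibition of the ligand-induced calcium signal above about 50% at the single tested concentration, limit read from the data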
# TAAR1 ag – human TAAR1 agonism; Q96RJ0; CHO RD-HGA16 TAAR1, Fluo-8 calcium fluorescence; vehicle wells 0%, saturating PEA agonist 100%; activation, % at 3 µM; actives 0.99% (n = 360,000); AID 624467;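 active means activation above the mean activation of all test compounds in the run plus 3 SD, cut at about 38% in these data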
#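 System: CHO-derived RD-HGA16 cells with stable Gα16 and human TAAR1 / Times: 17-24 h plating, Fluo-8 75 min 37 °C, 30 min RT / Technique: calcium-sensitive Fluo-8 signal, excitation 470-495, emission 515-575 nm / Measure: % activation relative to PEA EC100 response / Benchmarks: DMSO and PEA EC100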
# ANO1 block – inhibitors of mouse TMEM16A calcium-activated chloride channel; Q8BHY3; HEK293 TMEM16A/YFP iodide influx fluorescence, ionomycin; normalized B-score (activity score, 25-100; higher = stronger inhibition) at 10 µM; actives 1.2% (n = 310,000); AID 588511;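 active means ratio plate-corrected score three or more library SD toward inhibition, starting fluorescence score within five deviations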;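 further: score derived from kinetic fluorescence span divided by baseline fluorescence per well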
# nonsel antag count – counter-screen for TAAR1 antagonists: nonselective antagonists. inhibition, % at 3 µM. counterscreen cell line, calcium fluorescence, antagonist mode. shares compounds with TAAR1 antag. AID 651780. actives 77% (n = 2,400); in the data active means inhibition above about 22%;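 further: CHO-Ga16 host cells stimulated with ATP at an EC80 level; 0% = agonist EC80 plus vehicle and 100% = vehicle without agonist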
# TAAR1 ant conf – human TAAR1 antagonism, confirmed; shares compounds with TAAR1 antag; TAAR1-expressing cells, fluorescence antagonist read-out; inhibition, % at 3 µM; actives 40% (n = 2,400); in the data active means inhibition above about 49%;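 further: CHO-Ga16 host cells challenged with agonist PEA near its EC80; 0% = agonist at EC80 plus vehicle and 100% = vehicle with no agonist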
# Ga16 ag counter – nonselective Ga16 agonist in TAAR1 antagonist counter-screen; shares compounds with TAAR1 antag; Ga16-expressing cells, calcium fluorescence, agonist counterscreen; activation, % at 3 µM; actives 18% (n = 2,400); AID 651953; in the data active means activation above about 12%;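 further: 0% = vehicle wells and 100% = saturating stimulus response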
# TAAR1 ag count – counter-screen for human TAAR1 antagonists: TAAR1 agonists. shares compounds with TAAR1 antag. hTAAR1 cell line, fluorescence activation, agonist mode. activation, % at 3 µM. actives 2% (n = 2,400); in the data active means activation above about 37%;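 further: CHO cells stably expressing TAAR1 with calcium dye readout; 0% = DMSO vehicle and 100% = full agonist response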
# Starred values were filed as active, the others as inactive; i = inactive; nt = no result shown. A selection: hits, their analogues and other compounds. The true share with any hit is near 3.9%.
SMILES,TAAR1 antag,ANO1 activ,CRFBP-R2 agonist,CRFR2-BP antag,TAAR1 ag,ANO1 block,nonsel antag count,TAAR1 ant conf,Ga16 ag counter,TAAR1 ag count
Cc1ccc(NC(=O)c2cc(N3C(=O)CCC3=O)ccc2N2CCOCC2)cc1,3,i,2,5,4,i,nt,nt,nt,nt
CCCCn1nnnc1C(c1cc2ccccc2o1)N(C)CCc1ccccc1 (stereo unspecified),22,nt,nt,nt,7,nt,nt,nt,nt,nt
Cc1ccc(S(=O)(=O)Nc2nc(-c3ccccc3)cs2)cc1,-23,i,0,6,2,i,nt,nt,nt,nt
O=C(Nc1nc(-c2ccc(S(=O)(=O)N3CCCCCC3)cc2)cs1)c1cccs1,26,i,1,-41,8,i,nt,nt,nt,nt
O=C(COC(=O)c1ccc([N+](=O)[O-])o1)NCc1ccc2c(c1)OCO2,-3,i,1,6,1,nt,nt,nt,nt,nt
CCOc1ccc(C(=O)N/N=C/c2cc([N+](=O)[O-])cs2)cc1,10,i,2,-2,1,i,nt,nt,nt,nt
Cc1cc(C)n2nc(SCc3cccc(F)c3)nc2n1,-7,nt,0,-8,4,i,nt,nt,nt,nt
O=C(Nc1nnc(C2CC2)s1)c1cc(S(=O)(=O)N2CCN(c3ccccc3)CC2)ccc1Cl,23,i,0,5,1,i,nt,nt,nt,nt
CC(C)C(=O)Nc1cccc(C(=O)OCC(=O)c2ccc(Cl)cc2Cl)c1,78*,i,2,-6,19,i,54*,61*,14*,7
O=C(Nc1ccc(Cc2ccncc2)cc1)c1ccc(N2CCOCC2)c([N+](=O)[O-])c1,95*,i,-3,-9,30,i,33*,52*,14*,16
CC(C)CC(NC(=O)c1ccccc1)C(=O)OCC(=O)Nc1ccc(S(N)(=O)=O)cc1 (stereo unspecified),-22,i,0,-8,4,i,nt,nt,nt,nt
COc1cccc(N2CCN(C(=O)C3CCCN(c4ncnc5c4nc4n5CCCCC4)C3)CC2)c1 (stereo unspecified),55*,i,-1,-1,22,i,34*,49*,12*,17
Cc1c(C(=O)Nc2cccc([N+](=O)[O-])c2)csc1-c1ccccc1,81*,i,2,9,14,i,37*,54*,4,-2
COc1ccc(Cl)cc1NC(=O)CN(C)C(=O)c1ccc2c(c1)CC(c1ccccc1)OC2=O (stereo unspecified),65*,i,0,-13,22,nt,33*,53*,12*,14
COc1ccc(-n2nc(C(=O)NCC(=O)Nc3cc(OC)c(OC)c(OC)c3)c3ccccc3c2=O)cc1Cl,64*,i,4,-4,15,i,28*,47,8,6
Cc1cccc(C(=O)OC(C)C(=O)Nc2ccc(S(=O)(=O)N3CCCC3)cc2)c1O (stereo unspecified),68*,i,3,13,15,i,36*,55*,12*,18
COc1ccc(Cn2c(-c3ccc(OC)cc3)nc3ccccc32)cc1,-8,i,-1,-2,7,i,nt,nt,nt,nt
CCCCn1c(N)c(N(CC)C(=O)CCc2ccccc2)c(=O)[nH]c1=O,-2,i,-3,-3,3,i,nt,nt,nt,nt
CCN(CC)S(=O)(=O)c1ccc(OC)c(NC(=O)C(C)Oc2ccc3c(C)cc(=O)oc3c2)c1 (stereo unspecified),103*,i,0,3,1,i,8,-8,9,13
C[C@H](NC(=O)c1nc[nH]c1C(=O)NCCCCCNC(=O)OC(C)(C)C)C(=O)OC(C)(C)C,61*,i,0,-6,18,i,31*,45,9,5
COc1ccc([C@H]2CC(=O)C=C(c3ccc(F)cc3OCc3ccccc3)C2)cc1OC,83*,i,7,-22,21,nt,42*,67*,8,11
CSc1nsc(SCC(=O)Nc2ccccc2)n1,-17,i,0,1,-3,i,nt,nt,nt,nt
CN(C)S(=O)(=O)c1cccc(-c2nn(-c3ccccc3)cc2/C=C(\C#N)c2nc3ccccc3[nH]2)c1,40,i,4,-22,7,i,nt,nt,nt,nt
COc1ccccc1NS(=O)(=O)c1cccc(C(=O)N/N=C/c2ccc3c(c2)OCCO3)c1,56*,i,10,-6,15,i,32*,45,10,9
CC(=O)Nc1ccc(OCC(O)Cn2c3ccccc3c3ccccc32)cc1 (stereo unspecified),-8,i,5,-29,22,i,nt,nt,nt,nt
SMILES,TAAR1 antag,ANO1 activ,CRFBP-R2 agonist,CRFR2-BP antag,TAAR1 ag,ANO1 block,nonsel antag count,TAAR1 ant conf,Ga16 ag counter,TAAR1 ag count
O=C(CN1C(=O)NC2(CCCC2)C1=O)OCc1ccc(Br)cc1,2,i,-1,10,-3,i,nt,nt,nt,nt
Cc1cccnc1NC(=O)CN1C(=O)NC(C)(c2ccc3ccccc3c2)C1=O (stereo unspecified),-9,i,-1,14,3,i,nt,nt,nt,nt
C=CCN1C(c2ccc(Br)cc2)=CS/C1=C(\C#N)c1nnc(N2CCOCC2)n1-c1ccccc1,58*,i,-2,14,7,nt,24*,23,5,6
Cc1ccc(C)c(OCCC(=O)NCCc2ccc(S(N)(=O)=O)cc2)c1,-14,i,0,8,3,i,nt,nt,nt,nt
N#C/C(=C\Nc1ccccc1O)c1nc2ccccc2o1,87*,i,0,-11,9,i,48*,73*,10,13
Cc1ccc2nc(-c3ccccc3)cc(C(=O)N(C)CC(=O)Nc3ccccc3Br)c2c1,61*,i,0,-6,7,i,31*,56*,9,7
CN(Cc1ccc(F)cc1)C(=O)C(Cc1ccccc1)NC(=O)c1ccccc1 (stereo unspecified),67*,i,-2,-3,9,i,27*,55*,9,7
Cc1cc(NC(=O)COC(=O)C(C)Oc2ccc(Cl)cc2Cl)no1 (stereo unspecified),-1,i,3,-29,0,i,nt,nt,nt,nt
O=C(NC1CC1)C1=C[C@H](c2csc3ccccc23)C[C@H](OCc2ccc(CO)cc2)O1,58*,i,-1,-15,34,i,26*,44,16*,23
CNC(=O)C(C)c1ncc(C(F)(F)F)cc1Cl (stereo unspecified),98*,i,0,10,-3,i,2,-5,-1,-2
